Data published in ChEMBL document CHEMBL1268917, “Synthesis and biological evaluation of radio-iodinated benzimidazoles as SPECT imaging agents for NR2B subtype of NMDA receptor” (Bioorg Med Chem, 2010).

Legend:
Assay type in all cases: ADME, organism-based
[1] = system: Brain; assay: Biodistribution in ddY mouse brain assessed per gram of tissue at 14.8 kBq, iv after 5 mins; settings: in vivo
Procedure, shortened: (§1)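 Killed at set times after injection; organs and blood removed, weighed, gamma counted. Data as % injected dose per gram tissue, mean SD, n = 5–6.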

[2] = system: Intestine; assay: Biodistribution in ddY mouse intestine assessed per gram of tissue at 14.8 kBq, iv after 180 mins; settings: in vivo, 3 h; procedure, shortened: as §1
[3] = system: Liver; assay: Biodistribution in ddY mouse liver assessed per gram of tissue at 14.8 kBq, iv after 60 mins; settings: in vivo, 1 h
Procedure, shortened: (§2)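 Radioiodinated tracer (14.8 kBq) injected via tail vein into male ddY mice (6 weeks, 30–35 g). Organs removed at set times after injection, weighed and gamma-counted; uptake expressed as % injected dose per gram tissue, mean ± SD, n = 5–6.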

[4] = system: Kidney; assay: Biodistribution in ddY mouse kidney assessed per gram of tissue at 14.8 kBq, iv after 0.5 mins; settings: in vivo; procedure, shortened: as §1
[5] = system: Lung; assay: Biodistribution in ddY mouse lung assessed per gram of tissue at 14.8 kBq, iv after 5 mins; settings: in vivo; procedure, shortened: as §2
[6] = system: Lung; assay: Biodistribution in ddY mouse lung assessed per gram of tissue at 14.8 kBq, iv after 180 mins; settings: in vivo, 3 h; procedure, shortened: as §2
[7] = system: Brain; assay: Biodistribution in ddY mouse brain assessed per gram of tissue at 14.8 kBq, iv after 360 mins; settings: in vivo, 6 h; procedure, shortened: as §1
[8] = system: Brain; assay: Biodistribution in ddY mouse brain assessed per gram of tissue at 14.8 kBq, iv after 60 mins; settings: in vivo, 1 h; procedure, shortened: as §1
[9] = system: Kidney; assay: Biodistribution in ddY mouse kidney assessed per gram of tissue at 14.8 kBq, iv after 30 mins; settings: in vivo, 0.5 h; procedure, shortened: as §1
[10] = system: Pancreas; assay: Biodistribution in ddY mouse pancreas assessed per gram of tissue at 14.8 kBq, iv after 360 mins; settings: in vivo, 6 h; procedure, shortened: as §2
[11] = system: Stomach; assay: Biodistribution in ddY mouse stomach assessed per gram of tissue at 14.8 kBq, iv after 5 mins; settings: in vivo; procedure, shortened: as §2
[12] = system: Brain; assay: Biodistribution in ddY mouse brain assessed per gram of tissue at 14.8 kBq, iv after 30 mins; settings: in vivo, 0.5 h; procedure, shortened: as §1
[13] = system: Heart; assay: Biodistribution in ddY mouse heart assessed per gram of tissue at 14.8 kBq, iv after 30 mins; settings: in vivo, 0.5 h; procedure, shortened: as §1
[14] = system: Spleen; assay: Biodistribution in ddY mouse spleen assessed per gram of tissue at 14.8 kBq, iv after 360 mins; settings: in vivo, 6 h; procedure, shortened: as §2
[15] = system: Blood; assay: Biodistribution in ddY mouse blood assessed per gram of tissue at 14.8 kBq, iv after 360 mins; settings: in vivo, 6 h; procedure, shortened: as §1
[16] = system: Blood; assay: Biodistribution in ddY mouse blood assessed per gram of tissue at 14.8 kBq, iv after 5 mins; settings: in vivo; procedure, shortened: as §1
[17] = system: Stomach; assay: Biodistribution in ddY mouse stomach assessed per gram of tissue at 14.8 kBq, iv after 30 mins; settings: in vivo, 0.5 h; procedure, shortened: as §2
[18] = system: Lung; assay: Biodistribution in ddY mouse lung assessed per gram of tissue at 14.8 kBq, iv after 30 mins; settings: in vivo, 0.5 h; procedure, shortened: as §2
[19] = system: Spleen; assay: Biodistribution in ddY mouse spleen assessed per gram of tissue at 14.8 kBq, iv after 30 mins; settings: in vivo, 0.5 h; procedure, shortened: as §2
[20] = system: Spleen; assay: Biodistribution in ddY mouse spleen assessed per gram of tissue at 14.8 kBq, iv after 60 mins; settings: in vivo, 1 h; procedure, shortened: as §2
[21] = system: Blood; assay: Biodistribution in ddY mouse blood assessed per gram of tissue at 14.8 kBq, iv after 60 mins; settings: in vivo, 1 h; procedure, shortened: as §1
[22] = system: Spleen; assay: Biodistribution in ddY mouse spleen assessed per gram of tissue at 14.8 kBq, iv after 180 mins; settings: in vivo, 3 h; procedure, shortened: as §2
[23] = system: Intestine; assay: Biodistribution in ddY mouse intestine assessed per gram of tissue at 14.8 kBq, iv after 60 mins; settings: in vivo, 1 h; procedure, shortened: as §1
[24] = system: Intestine; assay: Biodistribution in ddY mouse intestine assessed per gram of tissue at 14.8 kBq, iv after 0.5 mins; settings: in vivo; procedure, shortened: as §1
[25] = system: Pancreas; assay: Biodistribution in ddY mouse pancreas assessed per gram of tissue at 14.8 kBq, iv after 30 mins; settings: in vivo, 0.5 h; procedure, shortened: as §2
[26] = system: Stomach; assay: Biodistribution in ddY mouse stomach assessed per gram of tissue at 14.8 kBq, iv after 0.5 mins; settings: in vivo; procedure, shortened: as §2
[27] = system: Brain; assay: Biodistribution in ddY mouse brain assessed per gram of tissue at 14.8 kBq, iv after 180 mins; settings: in vivo, 3 h; procedure, shortened: as §1
[28] = system: Intestine; assay: Biodistribution in ddY mouse intestine assessed per gram of tissue at 14.8 kBq, iv after 360 mins; settings: in vivo, 6 h; procedure, shortened: as §1
[29] = system: Liver; assay: Biodistribution in ddY mouse liver assessed per gram of tissue at 14.8 kBq, iv after 360 mins; settings: in vivo, 6 h; procedure, shortened: as §1
[30] = system: Pancreas; assay: Biodistribution in ddY mouse pancreas assessed per gram of tissue at 14.8 kBq, iv after 60 mins; settings: in vivo, 1 h; procedure, shortened: as §2

For `CS(=O)(=O)Nc1ccc2nc(CN3CCC(Cc4ccc([125I])cc4)CC3)[nH]c2c1`, the Drug uptake [1] was 0.44 % ID/g, the Drug uptake [2] was 7.82 % ID/g and the Drug uptake [3] was 13.74 % ID/g. For the same compound, the Drug uptake [4] was 3.26 % ID/g, the Drug uptake [5] was 3.52 % ID/g and the Drug uptake [6] was 1.61 % ID/g. For the same compound, the Drug uptake [7] was 0.47 % ID/g, the Drug uptake [8] was 0.52 % ID/g and the Drug uptake [9] was 8.79 % ID/g. For the same compound, the Drug uptake [10] was 3.72 % ID/g, the Drug uptake [11] was 1.28 % ID/g and the Drug uptake [12] was 0.5 % ID/g. It also gave a Drug uptake [13] of 4.29 % ID/g, a Drug uptake [14] of 1.6 % ID/g and a Drug uptake [15] of 0.36 % ID/g. It also gave a Drug uptake [16] of 0.95 % ID/g, a Drug uptake [17] of 2.24 % ID/g and a Drug uptake [18] of 1.86 % ID/g. The Drug uptake [19] was 2.91 % ID/g, the Drug uptake [20] was 2.78 % ID/g and the Drug uptake [21] was 0.54 % ID/g. It also gave a Drug uptake [22] of 2.85 % ID/g, a Drug uptake [23] of 3.79 % ID/g and a Drug uptake [24] of 0.55 % ID/g. For the same compound, the Drug uptake [25] was 3.71 % ID/g, the Drug uptake [26] was 0.42 % ID/g and the Drug uptake [27] was 0.67 % ID/g. The Drug uptake [28] was 6.49 % ID/g, the Drug uptake [29] was 10.93 % ID/g and the Drug uptake [30] was 4.55 % ID/g.
